Published values of several laboratories.
Protocols differ between the studies behind these lines.
Target: High affinity nerve growth factor receptor (NTRK1, Homo sapiens, UniProt P04629)

C=CC(=O)N1CCC(C(=O)NCC(=O)N2CCN(c3nc(-c4cnc(N)nc4C(F)F)nc(N4CCOCC4)n3)CC2)CC1  remaining binding (binding, competition with immobilised ligand; 1 µM): 81%
O=C(NCCCC1CCCCC1)c1ccc(CNC(=O)c2cnn(-c3ccccc3)c2C(F)(F)F)cc1  remaining binding (cell-free assay, competition with immobilised ligand; 0.1 µM): 100%
F[C@@H]1CCN(c2nccc(-c3cnn4ncccc34)n2)C1  remaining binding (binding; 1 µM): 86%
O=C(c1ccc(Nc2nccc(-c3cc4ccccc4s3)n2)cc1)N1CCC(N2CCCC2)CC1  remaining binding (binding, competition with immobilised ligand; 1 µM): 25%
Cc1cc(Nc2nccc(C)n2)cc(-c2cnc([C@@]3(O)CC[C@H](C(=O)O)C(C)(C)C3)s2)c1  remaining binding (binding, competition with immobilised ligand; 1 µM): 30.2%
C[C@H]1CCN(c2nccc(-c3cnn4ncccc34)n2)C1  remaining binding (binding; 1 µM): 68%
O=C(c1ccc(Nc2ncc(Cl)c(-c3ccc(Cl)s3)n2)cc1)N1CCC(N2CCCC2)CC1  remaining binding (binding, competition with immobilised ligand; 1 µM): 1.3%
CN(C(=O)c1ccccc1)c1cc(N(C)c2ccc3c(c2)CCc2ccc(C(=O)NCCN4CCOCC4)cc2C3=O)ccc1F  remaining binding (cell-free assay, competition with immobilised ligand; 1 µM): 79%
O=C(NCC1CCOCC1)c1n[nH]cc1NC(=O)c1c(F)cccc1F  remaining binding (binding, competition with immobilised ligand; 1 µM): 100%
CC1CCCN1c1nccc(-c2cnn3ncccc23)n1 (stereo not shown)  remaining binding (binding; 1 µM): 87%
FC(F)(F)Oc1cccc(-c2cnc3ccc(-c4ccncc4)nn23)c1  remaining binding (cell-free assay, competition with immobilised ligand; 5 µM): 1.9%
CN(C)c1nccc(-c2cnc3ncccn23)n1  remaining binding (binding; 1 µM): 72%
CN(c1ccnc(CNc2nc(Nc3ccc4c(c3)CC(=O)N4)ncc2C(F)(F)F)n1)S(C)(=O)=O  remaining binding (cell-free assay, competition with immobilised ligand; 1 µM): 10%
COc1cnc(Nc2cccc(S(N)(=O)=O)c2)nc1N1CCN(c2ccccc2)CC1  remaining binding (binding, competition with immobilised ligand; 1 µM): 58%
O=S(=O)(NC1CCC(c2cc(F)ccc2F)(S(=O)(=O)c2ccc(Cl)cc2)CC1)C(F)(F)F (stereo not shown)  remaining binding (cell-free assay, competition with immobilised ligand; 1 µM): 76%
COc1ncc2cc3ccccc3nc2c1C#N  remaining binding (cell-free assay, competition with immobilised ligand; 5 µM): 100%
